This is an account of results in ChEMBL document CHEMBL2390917, “Synthesis and biological evaluation of 2-(5-methyl-4-phenyl-2-oxopyrrolidin-1-yl)-acetamide stereoisomers as novel positive allosteric modulators of sigma-1 receptor” (Bioorg Med Chem, 2013).

Each structure is given as a SMILES string. Counter-ions that a name gives are not always drawn. The source made the active and inactive calls. The calls are words filed in the database; no cut-off is given here. Residues, ends and D or L forms follow the SMILES beside them.

Experiment [1] concerns the target Sigma non-opioid intracellular receptor 1 (Homo sapiens, UniProt Q99720).
Experiment [2] addresses Muscarinic acetylcholine receptor M5 (Homo sapiens, UniProt P08912). The experiment in a line: Binding affinity to human muscarinic M5 receptor by radioligand displacement assay. In general terms: Loss of bound radioactivity is the signal in a displacement assay; it reports binding, not function.
Experiment [3] has as its target Adrenergic receptor alpha-1 (Homo sapiens, UniProt P35348+P25100+P35368). The experiment in a line: Binding affinity to human adrenergic alpha1 receptor by radioligand displacement assay.
For experiment [4], the target named is Sigma non-opioid intracellular receptor 1 (Rattus norvegicus) (UniProt Q9R0C9). The experiment in a line: Positive allosteric modulation of Wistar rat sigma 1 receptor assessed as potentiation of PRE-084 effect on electrically-stimulated vas deferens contraction at 10 uM preincubated for 10 mins followed by PRE-084 addition. Summed up:
(§1)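 Isolated rat vas deferens, proximal ~15 mm segments, in K-H buffer at 32 °C gassed […], with 1.0 g passive tension and a 60 min adaptation. Field-stimulated at 0.1 Hz, 1 ms, 50 V. Cumulative PRE-084 (1–100 µM) was given, then washout and a 30 min rest. Test compound 10 µM was added for 10 min before cumulative PRE-084. Response is % increase over baseline amplitude; n=6, mean ± SEM, paired t-test.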

Experiment [5] shares this target. The experiment in a line: Positive allosteric modulation of Wistar rat sigma 1 receptor assessed as increase in electrically-stimulated vas deferens contraction at 10 uM after 10 mins. Summed up:
as §1

The nature of experiment [6]: Binding affinity to P2X receptor (unknown origin) by radioligand displacement assay. Further details: species or system Homo sapiens.
A short description of experiment [7]: Binding affinity to GABA-gated chloride channel (unknown origin) by radioligand displacement assay. Further details: species or system Homo sapiens.
Experiment [8] can be described thus: Binding affinity to L-type calcium channel verapamil binding site (unknown origin) by radioligand displacement assay. Set-up: species or system Homo sapiens.
The target of experiment [9] is 5-hydroxytryptamine receptor 2B (Homo sapiens, UniProt P41595). The experiment in a line: Binding affinity to human 5-HT2B receptor by radioligand displacement assay.
Experiment [10] can be described thus: Binding affinity to sodium channel site 2 (unknown origin) by radioligand displacement assay. Set-up: species or system Homo sapiens.
Experiment [11] concerns the target 5-hydroxytryptamine receptor 2C (Homo sapiens, UniProt P28335). The experiment in a line: Binding affinity to human 5-HT2C receptor by radioligand displacement assay.
Experiment [12] can be described thus: Binding affinity to PCP receptor (unknown origin) by radioligand displacement assay. Set-up: species or system Homo sapiens.
The target in experiment [13] is Type-2 angiotensin II receptor (Homo sapiens, UniProt P50052). The experiment in a line: Binding affinity to human angiotensin AT2 receptor by radioligand displacement assay.
Experiment [14] is described as follows: Binding affinity to P2Y receptor (unknown origin) by radioligand displacement assay. Further details: species or system Homo sapiens.
Experiment [15] is described as follows: Binding affinity to peripheral-type BZD receptor (unknown origin) by radioligand displacement assay. Set-up: species or system Homo sapiens.
The target of experiment [16] is Alpha-2A adrenergic receptor (Homo sapiens, UniProt P08913). The experiment in a line: Binding affinity to human adrenergic alpha2 receptor by radioligand displacement assay.
Chain of Alpha-2A adrenergic receptor (P08913 whole entry): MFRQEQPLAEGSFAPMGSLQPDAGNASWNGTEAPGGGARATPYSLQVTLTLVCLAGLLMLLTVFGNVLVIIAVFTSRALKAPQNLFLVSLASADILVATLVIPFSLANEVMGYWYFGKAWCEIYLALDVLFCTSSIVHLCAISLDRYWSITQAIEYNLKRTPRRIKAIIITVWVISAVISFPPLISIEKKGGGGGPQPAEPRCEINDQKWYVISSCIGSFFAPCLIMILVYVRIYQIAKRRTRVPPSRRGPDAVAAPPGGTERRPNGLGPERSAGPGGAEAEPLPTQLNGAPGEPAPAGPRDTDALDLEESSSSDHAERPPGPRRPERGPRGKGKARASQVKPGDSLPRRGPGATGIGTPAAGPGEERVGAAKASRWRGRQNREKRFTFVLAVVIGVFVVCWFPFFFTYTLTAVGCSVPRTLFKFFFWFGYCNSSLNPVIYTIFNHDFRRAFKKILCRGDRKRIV

Chain of Sigma non-opioid intracellular receptor 1 (Rattus norvegicus) (Q9R0C9 whole entry): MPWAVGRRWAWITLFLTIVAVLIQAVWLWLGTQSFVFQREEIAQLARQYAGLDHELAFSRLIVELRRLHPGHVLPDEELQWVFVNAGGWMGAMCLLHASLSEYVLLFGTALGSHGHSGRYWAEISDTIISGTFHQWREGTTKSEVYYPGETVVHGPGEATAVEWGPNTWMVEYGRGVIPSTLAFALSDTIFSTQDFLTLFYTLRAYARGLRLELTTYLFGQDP
Chain of Sigma non-opioid intracellular receptor 1 (Q99720 whole entry): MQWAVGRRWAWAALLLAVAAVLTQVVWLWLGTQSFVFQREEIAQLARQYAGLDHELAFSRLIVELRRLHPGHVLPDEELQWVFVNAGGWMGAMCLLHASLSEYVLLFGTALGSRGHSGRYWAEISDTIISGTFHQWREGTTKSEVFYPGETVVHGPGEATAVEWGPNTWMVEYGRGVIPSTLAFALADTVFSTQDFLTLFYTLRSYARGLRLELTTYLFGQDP
Chain of 5-hydroxytryptamine receptor 2B (P41595 whole entry): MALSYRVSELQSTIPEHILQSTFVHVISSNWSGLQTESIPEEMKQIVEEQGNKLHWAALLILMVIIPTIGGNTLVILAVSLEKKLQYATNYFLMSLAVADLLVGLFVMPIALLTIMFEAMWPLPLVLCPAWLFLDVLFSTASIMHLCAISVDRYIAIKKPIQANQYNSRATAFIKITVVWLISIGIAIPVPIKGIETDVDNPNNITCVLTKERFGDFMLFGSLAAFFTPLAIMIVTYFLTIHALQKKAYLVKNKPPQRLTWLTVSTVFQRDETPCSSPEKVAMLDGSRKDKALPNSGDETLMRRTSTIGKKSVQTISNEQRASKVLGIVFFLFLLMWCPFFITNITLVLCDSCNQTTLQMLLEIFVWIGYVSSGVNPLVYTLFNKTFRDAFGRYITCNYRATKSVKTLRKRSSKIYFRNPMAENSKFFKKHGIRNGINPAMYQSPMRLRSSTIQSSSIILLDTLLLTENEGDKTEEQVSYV
Chain of Type-2 angiotensin II receptor (P50052 whole entry): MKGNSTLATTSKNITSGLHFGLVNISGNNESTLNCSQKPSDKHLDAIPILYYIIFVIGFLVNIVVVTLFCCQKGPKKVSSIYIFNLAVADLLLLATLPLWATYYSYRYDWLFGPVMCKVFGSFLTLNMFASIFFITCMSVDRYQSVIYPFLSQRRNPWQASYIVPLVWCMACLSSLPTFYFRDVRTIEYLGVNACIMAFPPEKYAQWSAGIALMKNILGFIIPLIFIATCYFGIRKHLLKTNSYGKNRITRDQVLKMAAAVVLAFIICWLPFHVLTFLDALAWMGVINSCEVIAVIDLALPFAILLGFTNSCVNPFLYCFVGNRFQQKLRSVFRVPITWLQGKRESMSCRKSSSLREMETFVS
Chain of 5-hydroxytryptamine receptor 2C (P28335 whole entry): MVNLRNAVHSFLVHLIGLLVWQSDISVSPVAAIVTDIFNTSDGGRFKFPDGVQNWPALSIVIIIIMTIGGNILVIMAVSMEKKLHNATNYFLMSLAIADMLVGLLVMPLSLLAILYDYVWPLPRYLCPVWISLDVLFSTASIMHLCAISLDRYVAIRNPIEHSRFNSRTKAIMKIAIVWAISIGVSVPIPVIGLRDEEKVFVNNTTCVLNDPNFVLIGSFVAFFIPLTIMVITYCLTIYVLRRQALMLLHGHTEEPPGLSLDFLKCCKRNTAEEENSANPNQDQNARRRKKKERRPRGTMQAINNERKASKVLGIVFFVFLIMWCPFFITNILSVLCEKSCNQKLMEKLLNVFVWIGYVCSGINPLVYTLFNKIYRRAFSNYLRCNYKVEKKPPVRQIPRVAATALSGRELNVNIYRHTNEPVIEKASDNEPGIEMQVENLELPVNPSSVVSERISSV
Chain of Muscarinic acetylcholine receptor M5 (P08912 whole entry): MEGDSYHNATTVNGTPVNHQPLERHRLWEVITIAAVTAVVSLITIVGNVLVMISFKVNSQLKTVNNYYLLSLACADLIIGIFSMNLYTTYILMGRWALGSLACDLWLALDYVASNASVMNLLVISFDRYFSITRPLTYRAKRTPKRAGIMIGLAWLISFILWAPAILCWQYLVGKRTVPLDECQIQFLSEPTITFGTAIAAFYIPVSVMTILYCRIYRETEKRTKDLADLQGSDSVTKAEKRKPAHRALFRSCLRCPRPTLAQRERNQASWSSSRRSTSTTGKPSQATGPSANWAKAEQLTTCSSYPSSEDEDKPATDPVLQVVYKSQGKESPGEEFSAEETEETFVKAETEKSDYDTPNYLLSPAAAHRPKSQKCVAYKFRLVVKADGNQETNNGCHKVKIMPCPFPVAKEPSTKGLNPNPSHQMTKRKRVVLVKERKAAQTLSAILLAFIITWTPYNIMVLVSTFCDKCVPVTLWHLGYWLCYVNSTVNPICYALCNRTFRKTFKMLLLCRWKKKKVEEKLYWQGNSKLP

`COc1cc2c(cc1OC)C(=O)C(CC1CCN(Cc3ccccc3)CC1)C2` (stereo not given) [DONEPEZIL] registered an inhibition constant Ki in [1] of 14.6 nM.

`C[N+]1(C)CCC(OC(=O)C(c2ccccc2)c2ccccc2)CC1` [4-DAMP] gave an IC50 in [2] of 0.8 nM.

As to `CC(C)NCC(O)COc1ccc(CC(N)=O)cc1` (stereo not given) [ATENOLOL], the 50% inhibitory concentration (IC50) in experiment [3] was 230 nM.

For `C[C@@H]1[C@@H](c2ccccc2)CC(=O)N1CC(N)=O`, the outcome in experiment [4] was Active. In addition, the outcome in [5] was inactive.

Regarding `Nc1ncnc2c1ncn2[C@@H]1O[C@H](COP(=O)(O)CP(=O)(O)OP(=O)(O)O)[C@@H](O)[C@H]1O` [DIPHOSPHOMETHYLPHOSPHONIC ACID ADENOSYL ESTER], the half-maximal inhibitory concentration (IC50) in [6] was 3.5 nM.

On to `C=C(C)[C@@H]1[C@H]2OC(=O)[C@@H]1[C@]1(O)C[C@H]3O[C@]34C(=O)O[C@H]2[C@]14C` [PICROTOXININ], for which the IC50 in experiment [7] is 250 nM.

On to `COc1ccc(CCN(C)CCCC(C#N)(c2cc(OC)c(OC)c(OC)c2)C(C)C)cc1OC` (stereo not given) [GALLOPAMIL], for which the IC50 in [8] worked out at 20 nM.

Take `COc1cc(CC(C)N)c(OC)cc1I` (stereo not given): the IC50 in experiment [9] is 3.2 nM.

In [10], `COc1ccc(C(=O)O[C@H]2CC[C@@]3(C)[C@@H]4CC[C@H]5[C@]6(O)C[C@H](O)[C@@]7(O)[C@@H](CN8C[C@@H](C)CC[C@H]8[C@@]7(C)O)[C@]6(O)C[C@@]53O[C@]24O)cc1OC` [VERATRIDINE] had an IC50 of 7700 nM.

`COc1cc(OC)c(C(=O)CCCCN2CCC3(CC2)NC(=O)NC3=O)cc1NS(=O)(=O)c1ccc(C(F)(F)F)cc1` [RS-102,221] showed an IC50 in experiment [11] of 5.5 nM.

Regarding `C[C@]12N[C@H](Cc3ccccc31)c1ccccc12` [DIZOCILPINE MALEATE], the IC50 in experiment [12] worked out at 6 nM.

On to `C[C@H]1[C@H](c2ccccc2)CC(=O)N1CC(N)=O`, for which the result in experiment [4] was Active. Also, in experiment [5], the result was inactive.

For `CC(C)[C@H](NC(=O)[C@H](CCCNC(=N)N)NC(=O)[C@@H](N)CC(=O)O)C(=O)N[C@@H](Cc1ccc(O)cc1)C(=O)N[C@H](C(=O)N[C@@H](Cc1cnc[nH]1)C(=O)N1CCC[C@H]1C(=O)N[C@@H](C)C(=O)O)C(C)C` [ANGIOTENSIN] (H-DRVYVHPA-OH), the IC50 in experiment [13] came to 0.13 nM.

In [14], `Nc1ncnc2c1ncn2[C@H]1C[C@H](O)[C@@H](COP(O)(=S)OP(=O)(O)OP(=O)(O)O)O1` (stereo not given in full) came in with an IC50 of 25 nM.

For the molecule `C[C@@H]1[C@H](c2ccccc2)CC(=O)N1CC(N)=O`, the result in [4] was Active. The outcome in experiment [5] was inactive.

In [15], `CCC(C)N(C)C(=O)c1cc2ccccc2c(-c2ccccc2Cl)n1` (stereo not given) [PK-11195] showed an IC50 of 1.1 nM.

`Cc1ccc(OCC(O)C(C)NC(C)C)c2c1CCC2` (stereo not given) [ZENIDOLOL] yielded an IC50 in experiment [16] of 0.5 nM.

As usually defined, the Ki is the dissociation constant of the complex between target and ligand, obtained from inhibition or displacement. Read a low Ki as a stronger hold on the target. In general, IC50 refers to the midpoint of a concentration-inhibition curve.
